In ChEMBL document CHEMBL1131170 (J Med Chem, 1998):
The source made the active and inactive calls. The rule behind the calls is not given here.

Tests used:
[1] = target: T1, Protein farnesyltransferase (Homo sapiens, UniProt P49354+P49356); test: Inhibition of human Farnesyltransferase at 100 uM; type: protein-complex assay
[2] = target: T1, Protein farnesyltransferase; test: Inhibitory activity against human Farnesyltransferase; type: protein-complex assay
How it was run: (§1)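 Compounds in 100% DMSO diluted 20-fold, giving 5% DMSO final. Farnesyl transfer measured; IC50 determined.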

[3] = inhibition of human Geranylgeranyl transferase using Ras-CVIM
[4] = target: T1, Protein farnesyltransferase; test: Inhibition of human Farnesyltransferase using Ras-CVLS; type: protein-complex assay
HepG2 [5] = test: Inhibition of cholesterol biosynthesis in HepG2 cells at 42 uM; type: functional; conditions: Homo sapiens
How it was run: (§2)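 HepG2 cells seeded at 2 × 10^5/well on day 0, fed delipidated-serum medium on day 3 and again on day 5, when compounds in DMSO were added for 4 h. Labeled with [14C]acetate (3 µCi/mL) for 2 h, then saponified, acidified, petroleum ether extracted twice, TLC on silica (petroleum ether–ethyl ether–acetic acid 75:25:1), phosphor imaging; incorporation into cholesterol.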

[6] = Inhibition of human Geranylgeranyl transferase using Ras-CAIL
HepG2 [7] = test: Inhibition of cholesterol biosynthesis in HepG2 cells at 106 uM; type: functional; conditions: Homo sapiens; how it was run: as §2
[8] = target: T1, Protein farnesyltransferase; test: inhibitory activity against human Farnesyltransferase; type: protein-complex assay; how it was run: as §1
HepG2 [9] = test: Inhibition of cholesterol biosynthesis in HepG2 cells at 21 uM; type: functional; conditions: Homo sapiens; how it was run: as §2
[10] = target: T1, Protein farnesyltransferase; test: (§3) Inhibition of human Farnesyltransferase; type: protein-complex assay; how it was run: as §1
[11] = target: T1, Protein farnesyltransferase; test: as §3; type: protein-complex assay; how it was run: as §1; remark: listed apart in the source
[12] = target: T1, Protein farnesyltransferase; test: as §3; type: protein-complex assay; how it was run: as §1; remark: listed apart in the source
[13] = target: T1, Protein farnesyltransferase; test: as §3; type: protein-complex assay; how it was run: as §1; remark: listed apart in the source
[14] = target: T1, Protein farnesyltransferase; test: as §3; type: protein-complex assay; conditions: concentration not given here; how it was run: as §1
HepG2 [15] = test: Inhibition of cholesterol biosynthesis in HepG2 cells at 32 uM; type: functional; conditions: Homo sapiens; how it was run: as §2
HepG2 [16] = test: Inhibition of cholesterol biosynthesis in HepG2 cells at 81 uM; type: functional; conditions: Homo sapiens; how it was run: as §2
[17] = target: T1, Protein farnesyltransferase; test: as §3; type: protein-complex assay; conditions: concentration not given here; how it was run: as §1; remark: listed apart in the source
[18] = target: T1, Protein farnesyltransferase; test: as §3; type: protein-complex assay; how it was run: as §1; remark: listed apart in the source
HepG2 [19] = test: Inhibition of cholesterol biosynthesis in HepG2 cells at 16 uM; type: functional; conditions: Homo sapiens; how it was run: as §2
[20] = target: T1, Protein farnesyltransferase; test: as §3; type: protein-complex assay; how it was run: as §1; remark: listed apart in the source
[21] = target: T1, Protein farnesyltransferase; test: as §3; type: protein-complex assay; how it was run: as §1; remark: listed apart in the source
[22] = target: T1, Protein farnesyltransferase; test: Inhibition of human Farnesyltransferase, inactive at 100 uM; type: protein-complex assay
HepG2 [23] = test: Inhibition of cholesterol biosynthesis in HepG2 cells at 25 uM; type: functional; conditions: Homo sapiens
How it was run: (§4)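 HepG2 cells seeded on day 0; fresh medium with delipidated serum on day 3 and again on day 5, when compounds (DMSO stocks) were added for 4 h. Extracts were separated by silica TLC (petroleum ether–ethyl ether–acetic acid 75:25:1) and quantified by phosphor imaging as cholesterol incorporation.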

HepG2 [24] = test: Inhibition of cholesterol biosynthesis in HepG2 cells at 2.5 uM; type: functional; conditions: Homo sapiens; how it was run: as §4

Structure (SMILES) | IC50 [2] | IC50 [8] | other results
CC(C)(CC(=O)O)CC(=O)OCC(=O)[C@@]1(O)CCC2C3CCC4=CC(=O)C=C[C@]4(C)[C@@]3(F)[C@@H](O)C[C@@]21C (stereo not given in full) | – | – | inhibition [1]: 63%
C[C@]12CCC(=O)C=C1CC[C@@H]1[C@@H]2[C@@H](O)C[C@@]2(C)[C@H]1CC[C@]2(O)C(=O)COC(=O)CCC(=O)O | – | – | inhibition [1]: 46%
COC(=O)CC[C@@]1(C)C(=O)CCC2C1C(=O)C[C@@]1(C)C2CC[C@@]12OCOC21COCO1 (stereo not given in full) | 26 µM | – | –
C[C@H](CCC(O)C(C)(C)O)[C@H]1CC[C@@]2(C)C3=C(CC[C@]12C)[C@@]1(C)C[C@@H](O)C(=O)C(C)(C)[C@@H]1CC3 (stereo not given in full) [CLAVARINONE] | – | 15 µM | IC50 [3]: > 50 µM; IC50 [4]: 8 µM; inhibition at 42 µM (HepG2 [5]): 74%; IC50 [6]: 35 µM; inhibition at 106 µM (HepG2 [7]): 97%; inhibition at 21 µM (HepG2 [9]): 59%
CC(=O)OCC(=O)[C@@]1(O)C(C)CC2C3CCC4=CC(=O)C=C[C@]4(C)C3=CC[C@@]21C (stereo not given in full) | – | 40 µM | –
CC(=O)OCC(=O)[C@@]1(O)CCC2C3CCC4=CC(=O)CC[C@]4(C)C3[C@@H](O)C[C@@]21C (stereo not given in full) | – | – | inhibition [1]: 6%
C[C@]12CCC(=O)C=C1CCC1C2C(=O)C[C@@]2(C)C1CCC2(O)C(=O)COC(=O)CCC(=O)O (stereo not given in full) | – | 24 µM | –
C[C@]1(C(=O)O)C(=O)CCC2C1C(=O)C[C@@]1(C)C2CC[C@@]12OCOC21COCO1 (stereo not given in full) | > 100 µM | – | –
CC(C)CCCC(C)C1CCC2C3CCC(=O)[C@](C)(CCC(=O)O)C3CC[C@]12C (stereo not given in full) | 40 µM | – | –
C[C@]12CCC(=O)C=C1CCC1C2C(=O)C[C@@]2(C)C1CC[C@]2(O)C(=O)COC(=O)CC(CC(=O)O)C(=O)O (stereo not given in full) | – | 50 µM | –
C[C@H](CCC(O)C(C)(C)O)[C@H]1CC[C@@]2(C)C3=C(CC[C@]12C)[C@@]1(C)C[C@@H](OC(=O)CC(C)(O)CC(=O)O)C(=O)C(C)(C)[C@@H]1CC3 (stereo not given in full) [CLAVARIC ACID] | – | – | FPTase activity (fM ug-1 min-1) [10]: 592; FPTase activity (fM ug-1 min-1) [11]: 3340; FPTase activity (fM ug-1 min-1) [12]: 7340; inhibition ([12]; concentration not given here): 70%; IC50 [3]: > 50 µM; IC50 [4]: 0.35 µM; FPTase activity (fM ug-1 min-1) [13]: 2390; IC50 [6]: 21 µM; inhibition [14]: 84%; inhibition at 32 µM (HepG2 [15]): 0%; inhibition at 81 µM (HepG2 [16]): 69%; inhibition [17]: 81%; FPTase activity (fM ug-1 min-1) [18]: 694; inhibition at 16 µM (HepG2 [19]): 0%; FPTase activity (fM ug-1 min-1) [20]: 3330
CC[C@H]1CC(=O)[C@](C)(CCC(=O)O)C2CC[C@]3(C)C(C(C)CCCC(C)C)CCC3C21 (stereo not given in full) | 60 µM | – | –
CC(C)CCCC(C)C1CCC2C3CCC(=O)[C@](C)(C[C@@H](CC(=O)O)C(=O)O)C3CC[C@]12C (stereo not given in full) | – | – | IC50 [21]: 0.19 µM
CC(C)CCCC(C)C1CCC2C3C(CC[C@]12C)[C@@](C)(C[C@@H](CC(=O)O)C(=O)O)C(=O)C[C@@H]3C (stereo not given in full) | 0.04 µM | – | –
CC(C)CCCC(C)C1CCC2C3CC=C4C(C)(C)C(=O)CC[C@]4(C)C3CC[C@]12C (stereo not given in full) | – | – | inhibition [22]: inactive
CC(C)CCCC(C)C1CCC2C3CCC(=O)C(CCC(=O)O)C3CC[C@]12C (stereo not given in full) | 1.2 µM | – | –
C[C@]12C=C(C=O)C(=O)C=C1CCC1C2C(=O)C[C@@]2(C)C1CC[C@@]21OCOC12COCO2 (stereo not given in full) | – | 1.2 µM | –
CC(C)CCCC(C)C1CCC2C3C(CC[C@]12C)[C@@](C)(CCC(=O)O)C(=O)C[C@@H]3C (stereo not given in full) | 0.9 µM | – | –
COC(=O)CC[C@@]1(C)C(=O)C[C@H](C)C2C3CCC(C(C)CCCC(C)C)[C@@]3(C)CCC21 (stereo not given in full) | – | > 100 µM | –
CC(=O)OCC(=O)[C@@]1(O)CCC2C3CCC4=CC(=O)CC[C@]4(C)C3CC[C@@]21C (stereo not given in full) | – | – | inhibition [1]: 6%
C[C@@H]1CC2C3CCC4=CC(=O)C=C[C@]4(C)C3C(=O)C[C@]2(C)[C@]12OCOC21COCO1 (stereo not given in full) | – | > 100 µM | –
CC[C@H]1CC(=O)[C@](C)(C[C@@H](CC(=O)O)C(=O)O)C2CC[C@]3(C)C(C(C)CCCC(C)C)CCC3C21 (stereo not given in full) | 3 µM | – | –

Structure (SMILES) | IC50 [2] | IC50 [8] | other results
CC(CCC(=O)O)C1CC[C@H]2[C@@H]3CCC4CC(=O)CC[C@]4(C)[C@H]3CC(=O)[C@]12C (stereo not given in full) | – | – | inhibition [1]: 33%
CC(C)C(=O)OCC(=O)[C@@]1(O)CCC2C3CCC4=CC(=O)CC[C@]4(C)C3C(=O)C[C@@]21C (stereo not given in full) | – | 15 µM | –
CC(CCC(=O)O)C1CCC2C3C(CC[C@]12C)[C@@](C)(CCC(=O)O)C(=O)C[C@@H]3C (stereo not given in full) | 31 µM | – | –
CC(=O)OCC(=O)[C@@]1(O)CC[C@H]2[C@@H]3CCC4=CC(=O)CC[C@]4(C)[C@H]3C(=O)C[C@@]21C [CORTISONE ACETATE] | – | 12 µM | –
CC[C@H]1CC2=CC(=O)CC[C@]2(C)C2CC[C@]3(C)C(C(C)CCCC(C)C)CCC3C21 (stereo not given in full) | – | > 100 µM | –
CC(C)C(=O)OCC(=O)C1CCC2C3CCC(=O)[C@](C)(CCC(=O)O)C3C(=O)C[C@]12C (stereo not given in full) | 40 µM | – | –
C[C@]12C=CC(=O)C=C1CC[C@@H]1[C@@H]2[C@@H](O)C[C@@]2(C)[C@H]1CC[C@]2(O)C(=O)COC(=O)CCC(=O)O | – | – | inhibition [1]: 36%
CCC(CC)C(=O)OCC(=O)[C@@]1(O)CCC2C3CCC4=CC(=O)CC[C@]4(C)C3C(=O)C[C@@]21C (stereo not given in full) | – | 56 µM | –
CCOC(=O)C[C@@H]1C[C@@]2(C)C(=CC1=O)CCC1C3CCC(C(C)CCCC(C)C)[C@@]3(C)CCC12 (stereo not given in full) | – | > 100 µM | –
CC(=O)C1CCC2C3CCC(=O)[C@](C)(CCC(=O)O)C3C(=O)C[C@]12C (stereo not given in full) | > 100 µM | – | –
CCOC(=O)C[C@H](C[C@@]1(C)C(=O)C[C@H](CC)C2C3CCC(C(C)CCCC(C)C)[C@@]3(C)CCC21)C(=O)O (stereo not given in full) | 40 µM | – | –
CCOC(=O)C[C@H](C[C@@]1(C)C(=O)CCC2C3CCC(C(C)CCCC(C)C)[C@@]3(C)CCC21)C(=O)O (stereo not given in full) | > 100 µM | – | –
C[C@]12CC(=O)C3C(CCC4=CC(=O)CC[C@@]43C)C1CCC2C(=O)CO (stereo not given in full) | – | > 100 µM | –
CC(C)=CCCC(C)C1CC[C@@]2(C)C3=C(CC[C@]12C)[C@@]1(C)CCC(=O)C(C)(C)C1CC3 (stereo not given in full) | – | 12 µM | –
CC(CCCC(C)(C)O)[C@H]1CC[C@H]2C3CC=C4C[C@@H](O)CC[C@]4(C)[C@H]3CC[C@]12C (stereo not given in full) | – | – | inhibition at 25 µM (HepG2 [23]): 90%; inhibition at 2.5 µM (HepG2 [24]): 87%
C[C@]1(CCC(=O)O)C(=O)CCC2C1C(=O)C[C@@]1(C)C2CC[C@@]12OCOC21COCO1 (stereo not given in full) | 29 µM | – | –
C[C@H]1CC2C3CCC4=CC(=O)C=C[C@]4(C)C3C(=O)C[C@]2(C)[C@]12OCOC21COCO1 (stereo not given in full) | – | 96 µM | –
C[C@]12C=C(C3OCCO3)C(=O)C=C1CCC1C2C(=O)C[C@@]2(C)C1CC[C@@]21OCOC12COCO2 (stereo not given in full) | – | 38 µM | –
CCC(CC)C(=O)OCC(=O)[C@@]1(O)CCC2C3CCC4=CC(=O)CC[C@]4(C)C3[C@@H](O)C[C@@]21C (stereo not given in full) | – | > 100 µM | –
CC(C)(CC(=O)O)CC(=O)OCC(=O)[C@@]1(O)CCC2C3CCC4=CC(=O)CC[C@]4(C)[C@@]3(F)[C@@H](O)C[C@@]21C (stereo not given in full) | – | 48 µM | –
CC(C)CCCC(C)C1CCC2C3CCC4=CC(=O)[C@H](CC(=O)O)C[C@]4(C)C3CC[C@]12C (stereo not given in full) | – | > 100 µM | –
CC(C)CCCC(C)C1CCC2C3CC[C@@H](C(=O)O)[C@](C)(CCC(=O)O)C3CC[C@]12C (stereo not given in full) | 21 µM | – | –
